Among the data in ChEMBL document CHEMBL1138024, “Aryl urea analogs with broad-spectrum antibacterial activity” (Bioorg Med Chem Lett, 2004) are MIC values, retold here.

What all share (type): functional
The subject of experiment [1] is Staphylococcus aureus. The experiment in a line: In vitro antibacterial activity against Staphylococcus aureus; value ranges from 6-12 uM.
The subject of experiment [2] is Staphylococcus aureus. The experiment in a line: In vitro antibacterial activity against Staphylococcus aureus; value ranges from 12-25 uM.
For experiment [3], the system named is Staphylococcus aureus. The experiment is described as follows: In vitro antibacterial activity against Staphylococcus aureus.
In experiment [4] the test system is Staphylococcus aureus. The experiment is described as follows: In vitro antibacterial activity against Staphylococcus aureus; value ranges from 3-6 uM.
Experiment [5] concerns Staphylococcus aureus. The experiment is described as follows: In vitro antibacterial activity against Staphylococcus aureus; value ranges from 25-50 uM.
Another experiment relates to Klebsiella pneumoniae. The experiment in a line: Minimum inhibitory concentration against Klebsiella pneumoniae ATCC 13383; value ranges from 6-12 uM.
A further experiment deals with Proteus vulgaris. The experiment in a line: Minimum inhibitory concentration against Proteus vulgaris ATCC 8427; value ranges from 12-25 uM.
The subject of experiment [6] is Staphylococcus aureus. The experiment is described as follows: Minimum inhibitory concentration against Staphylococcus aureus ATCC 13709; value ranges from 3-6 uM.
The next experiment deals with Escherichia coli. The experiment in a line: Minimum inhibitory concentration against Escherichia coli ATCC 25922; value ranges from 12-25 uM.
A further experiment has as its system Enterococcus faecalis. The experiment in a line: Minimum inhibitory concentration against Enterococcus faecalis ATCC 29212; value ranges from 6-12 uM.
Another experiment concerns Streptococcus pyogenes. The experiment is described as follows: Minimum inhibitory concentration against Streptococcus pyogenes ATCC 49399; value ranges from 6-12 uM.
Experiment [7] concerns Staphylococcus aureus. The experiment is described as follows: Minimum inhibitory concentration against Staphylococcus aureus ATCC 13709 (+4% BSA); value ranges from 25-50 uM. The method in brief:
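Same microdilution MIC against S. aureus ATCC 13709, but with 4% bovine serum albumin in the wells. Compound in 0.5% DMSO in water, inoculum about 10³–10⁴ CFU/well, duplicates. Growth was read as A595 after 20–24 h at 37°C against a compound-free control. MIC is reported as the range between full inhibition and viable growth.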

The next experiment deals with Pseudomonas aeruginosa. The experiment in a line: Minimum inhibitory concentration against Pseudomonas aeruginosa ATCC 25416.
Another experiment relates to Enterococcus faecium. The experiment in a line: Minimum inhibitory concentration against Enterococcus faecium ATCC 6569.
Experiment [8] has as its system Staphylococcus aureus. The experiment is described as follows: In vitro antibacterial activity against Staphylococcus aureus; value ranges from 50-100 uM.

Values after ≈ are worked out from the molar mass of the structure shown.

For orientation: MIC means the smallest concentration in the dilution series that meets the test's criterion for growth inhibition. On to `FC(F)(F)c1ccc(N/C(S)=N/CCCNCc2cc(Br)cc(Br)c2)cc1`, for which the MIC against Staphylococcus aureus [1] was determined as 12 µM (≈ 6.3 µg/mL).

The compound `S=C(NCCCNCc1cc(Br)cc(Br)c1)Nc1ccc(I)cc1` returned an MIC in the experiment on Staphylococcus aureus [2] of 25 µM (≈ 14.6 µg/mL). As for `CN(CCCNC(=O)Nc1ccc(C(F)(F)F)cc1)Cc1cc(Br)cc(Br)c1`, the minimum inhibitory concentration (MIC) against Staphylococcus aureus [3] was above 100 µM. The compound `CCOc1ccc(Br)cc1CNCCCNC(=O)Nc1ccc(C(F)(F)F)cc1` came in with an MIC against Staphylococcus aureus [1] of 12 µM (≈ 5.69 µg/mL). `S=C(NCCCNCc1cc(Br)cc(Br)c1)Nc1ccc(Cl)c(Cl)c1` had an MIC with Staphylococcus aureus [4] of 6 µM (≈ 3.16 µg/mL).

`O=C(NCCCNCc1cccc(-c2ccccc2)c1)Nc1ccc(C(F)(F)F)cc1` gave a minimum inhibitory concentration (MIC) in the experiment with Staphylococcus aureus [1] of 12 µM (≈ 5.13 µg/mL).

As for `COc1cccc(N/C(S)=N/CCCNCc2cc(Br)cc(Br)c2)c1`, the minimal inhibitory concentration (MIC) against Staphylococcus aureus [5] amounted to 50 µM (≈ 24.4 µg/mL).

Turning to `O=C(NCCCNCc1ccccc1OC(F)(F)F)Nc1ccc(C(F)(F)F)cc1`, in the experiment on Staphylococcus aureus [2], the minimal inhibitory concentration (MIC) came to 25 µM (≈ 10.9 µg/mL).

`O=C(NCCCNCc1cc(Br)cc(Br)c1)Nc1ccc(Cl)cc1` displayed an MIC against Staphylococcus aureus [1] of 12 µM (≈ 5.71 µg/mL). Consider `Fc1ccc(N/C(S)=N/CCCNCc2cc(Br)cc(Br)c2)cc1`, for which 25 µM (≈ 11.9 µg/mL) was the least that counted as inhibitory against Staphylococcus aureus [2] (MIC). In the experiment with Staphylococcus aureus [4], `O=C(NCCCNCc1ccc(Cl)c(Cl)c1)Nc1ccc(C(F)(F)F)cc1` displayed an MIC of 6 µM (≈ 2.52 µg/mL). `O=C(NCCCNCc1cc(Br)cc(Br)c1)Nc1ccc(C(F)(F)F)cc1`: the MIC with Klebsiella pneumoniae is 12 µM (≈ 6.11 µg/mL); in the experiment on Proteus vulgaris, 25 µM (≈ 12.7 µg/mL); against Staphylococcus aureus [4], 6 µM (≈ 3.05 µg/mL); with Staphylococcus aureus [6], 6 µM (≈ 3.05 µg/mL); against Escherichia coli, 25 µM (≈ 12.7 µg/mL); with Enterococcus faecalis, 12 µM (≈ 6.11 µg/mL). Besides, the minimum inhibitory concentration (MIC) in the experiment on Streptococcus pyogenes was 12 µM (≈ 6.11 µg/mL); against Staphylococcus aureus [7], 50 µM (≈ 25.5 µg/mL); against Pseudomonas aeruginosa it was above 100 µM; with Enterococcus faecium, above 100 µM.

`FC(F)(F)c1cccc(N/C(S)=N/CCCNCc2cc(Br)cc(Br)c2)c1`: the MIC with Staphylococcus aureus [1] was 12 µM (≈ 6.3 µg/mL). For `COc1ccc(-c2ccc(CNCCCNC(=O)Nc3ccc(C(F)(F)F)cc3)cc2)cc1`, in the experiment with Staphylococcus aureus [4], the minimal inhibitory concentration (MIC) turned out to be 6 µM (≈ 2.74 µg/mL). In the experiment on Staphylococcus aureus [5], `COc1ccc(N/C(S)=N/CCCNCc2cc(Br)cc(Br)c2)cc1` showed an MIC of 50 µM (≈ 24.4 µg/mL).

In turn, `S=C(NCCCNCc1cc(Br)cc(Br)c1)Nc1cccc(Br)c1` returned an MIC against Staphylococcus aureus [1] of 12 µM (≈ 6.43 µg/mL). For the compound `O=C(NCCCNCc1cc(Br)cc(Br)c1)Nc1ccc(Cl)c(Cl)c1`, in the experiment on Staphylococcus aureus [4], the MIC turned out to be 6 µM (≈ 3.06 µg/mL). With `O=C(NCCCNCc1cc(F)cc(F)c1)Nc1ccc(C(F)(F)F)cc1`, in the experiment with Staphylococcus aureus [8], inhibition of growth (MIC) required 100 µM (≈ 38.7 µg/mL). `COc1ccccc1-c1ccc(CNCCCNC(=O)Nc2ccc(C(F)(F)F)cc2)cc1` returned an MIC in the experiment with Staphylococcus aureus [1] of 12 µM (≈ 5.49 µg/mL). In the experiment on Staphylococcus aureus [3], `CC(=O)Nc1ccc(CNCCCNC(=O)Nc2ccc(C(F)(F)F)cc2)cc1` displayed a minimal inhibitory concentration (MIC) above 100 µM. Regarding `S=C(NCCCNCc1cc(Br)cc(Br)c1)Nc1cccc(Cl)c1`, the MIC with Staphylococcus aureus [1] is 12 µM (≈ 5.9 µg/mL).

Compound `Fc1cccc(N/C(S)=N/CCCNCc2cc(Br)cc(Br)c2)c1` had an MIC against Staphylococcus aureus [2] of 25 µM (≈ 11.9 µg/mL).
